Source: PubChem
Only some compounds are listed: those with a hit (about 7.9% of all), similar ones and a draw of the others.
SF-1 act: activates the human nuclear receptor SF-1. Q13285. CHO-K1 Gal4-SF-1 LBD luciferase reporter; % increase over DMSO SF-1-specific signal. activation, % at 10 µM. 65,000 tested, 1.9% active. AID 522;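 active = activation above the mean activation of all tested compounds plus 3 SD, cut at about 50% in these data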
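Assay system: CHO-K1 cells co-transfected with Gal4 DBD–human SF-1 LBD, 5xGal4 luciferase reporter; doses: 10 µM only; incubation: 20 h compound exposure at 37 °C after 1 h cell settling; signal: luciferase light emission; evaluation: percent activation versus DMSO; repeats: one test per compound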
HEK293 NFkB inh: inhibitors of the PMA/ionomycin-induced NF-kB reporter in HEK293 cells; 62,000 tested, 0.21% active; HEK-293 NF-kB luciferase reporter, luminescence; inhibition, % at 3 µM;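 active = inhibition above the mean of all tested compounds plus 3 SD, cut at about 40% in these data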
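Reagent: PMA plus ionomycin mix as NF-kB-activating stimulus. Assay system: NF-kB luciferase reporter HEK-293 cells. Technique: luminescence from luciferase substrate reagent. Incubation: 1 h compound pre-incubation, 16 h PMA/ionomycin at 37 °C. Benchmarks: DMSO only as uninhibited control, 10 µM reference inhibitor as full inhibition. Repeats: tested once.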
D1 allo mod: allosterically modulates the human D1 dopamine receptor | HEK293 D1, CRE-luciferase, dopamine EC30 potentiation; actives deviate in either direction | B-score at 10 µM | 58,000 tested, 5.9% active;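 active = luminescence count or its row- and column-corrected plate score outside the 99.7% band of the plate's sample wells, on either side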
RORA act: activates the human nuclear receptor RORA; P35398; CHO-K1 Gal4-RORA LBD luciferase reporter, luminescence; percent increase over mock-subtracted basal signal; activation, % at 10 µM; 65,000 tested, 1.5% active; AID 560;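 active = activation above the mean of all tested compounds plus 3 SD, cut at about 49% in these data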
JNK3 inh: blocks human JNK3 kinase activity; inhibition, % at 8 µM; purified JNK3 kinase activity, HTS; AID 746; 60,000 tested, 0.61% active; in the data active = inhibition above about 17%
Target sequence (P53779 whole entry, looked up): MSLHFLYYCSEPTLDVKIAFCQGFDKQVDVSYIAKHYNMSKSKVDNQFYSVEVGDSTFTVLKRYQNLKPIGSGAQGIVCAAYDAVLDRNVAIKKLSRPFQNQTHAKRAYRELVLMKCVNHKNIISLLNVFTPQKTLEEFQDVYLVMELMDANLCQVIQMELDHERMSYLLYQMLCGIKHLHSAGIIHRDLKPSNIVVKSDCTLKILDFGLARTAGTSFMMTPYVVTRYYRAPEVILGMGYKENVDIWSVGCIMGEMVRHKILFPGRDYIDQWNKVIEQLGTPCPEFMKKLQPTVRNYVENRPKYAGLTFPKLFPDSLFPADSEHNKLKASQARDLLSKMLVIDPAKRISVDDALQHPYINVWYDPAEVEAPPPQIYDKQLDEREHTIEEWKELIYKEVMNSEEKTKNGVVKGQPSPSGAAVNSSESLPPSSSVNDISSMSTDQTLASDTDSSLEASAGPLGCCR
D1 PAM confirm: D1 receptor (human) allosteric modulation, confirmed | HEK293 D1 CRE-luciferase, dopamine EC30 potentiation; hits give high values | 2,200 tested, 88% active | shares compounds with D1 allo mod | luminescence at 10 µM;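 active = luminescence in either of two replicates above the same-plate mean plus 3 SD of the low-dose dopamine control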
D1 ag no DA: D1 (human) signaling in absence of dopamine; shares compounds with D1 allo mod; 1,900 tested, 0.8% active; HEK293 D1 CRE-luciferase, luminescence, no dopamine; hits give high values; luminescence at 10 µM; in the data active = luminescence above about 3900
Isoprot counter: isoproterenol response counter-screen activity for D1 modulators; AID 647; shares compounds with D1 allo mod; HEK293 D1 CRE-luciferase, isoproterenol EC30 counter-screen; calls only at 10 µM; 2,200 tested, 63% active;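 active = luminescence in either replicate above plate mean of wells with a partly effective reference agonist dose plus 3 SD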;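 also: isoproterenol raises cAMP through native beta-adrenoceptor Gs so signal bypasses D1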
A number is an active result; - = inactive; . = no result given; + = active, no number.

SMILES	SF-1 act	HEK293 NFkB inh	D1 allo mod	RORA act	JNK3 inh	D1 PAM confirm	D1 ag no DA	Isoprot counter
COC(=O)CSc1nc2sc3c(c2c(=O)n1C1CCCCC1)CCN(C)C3	-	.	14.5	-	-	21932	-	+
Cc1nc(CSc2nnc3scc(-c4ccc(Cl)cc4)n23)cs1	-	-	13	-	.	18280	.	+
O=C1OCCC1Sc1ncnc2sc3c(c12)CCC3 (stereo not given)	-	-	5.19	-	-	7272	-	-
COc1ccc(C)cc1NC(=O)c1cnc2sccn2c1=O	-	-	-	-	-	.	.	.
O=c1c2ccccc2c2ccccc2c(=O)n1Cc1cccnc1	-	-	2.78	-	-	-	-	-
Cn1nnnc1Sc1ncnc2scc(-c3ccccc3)c12	-	-	5.6	-	-	22236	-	+
O=S1(=O)CC(N2CCCCC2)C(N2CCCCC2)C1 (stereo not given)	-	-	-	-	-	.	.	.
Cc1ccc(S(=O)(=O)c2cc3c(=O)n4ccccc4nc3n(Cc3ccco3)c2=N)cc1	-	-	4.97	-	.	15320	-	+
CCS(=O)(=O)CCSc1nc2c(cc1C#N)CCCC2	-	-	5.5	-	-	19348	-	+
CCOC(=O)C1=C(C)OC(N)=C(C#N)C1c1cc2c(cc1Br)OCO2 (stereo not given)	-	-	-	-	-	.	.	.
COc1cccc(NC(=O)c2cccnc2)c1	-	-	-	-	-	.	.	.
CCCCCn1c(SCCOCC)nc2c1c(=O)[nH]c(=O)n2C	-	-	9.56	-	-	20192	-	+
Cc1cccc2cc(COC(=O)C(C)(C)C)c(=O)[nH]c12	-	-	-	-	-	.	.	.
CCCCCCn1c(SCCC)nc2c1c(=O)[nH]c(=O)n2C	-	-	-	-	-	.	.	.
COc1cccc(C2=CC(c3ccc(N(C)C)cc3)n3nnnc3N2)c1 (stereo not given)	-	.	.	-	-	.	.	.
N#Cc1ccc(CSc2nnc(NC(=O)CN3C(=O)C4CC=CCC4C3=O)s2)cc1 (stereo not given)	-	-	-	-	-	.	.	.
Cc1cccn2cc(-c3ccc(F)cc3)nc12	-	-	-	-	-	.	.	.
CC(=O)C1=C(C)NC(SCC(=O)c2ccc(F)cc2)=C(C#N)C1c1ccco1 (stereo not given)	-	-	5.55	-	-	3664	-	-
N#Cc1nc(-c2cccs2)oc1NCc1ccccc1	-	.	.	-	-	.	.	.
Cn1nnnc1Sc1ncnc2scc(-c3ccc(F)cc3)c12	-	-	12	-	-	-	-	-
N#Cc1nc(-c2ccccc2Cl)oc1NCC1CCCO1 (stereo not given)	-	-	5.7	-	-	10656	-	+
CCCn1c(CCc2ccccc2)nnc1SCC(=O)N1CCOCC1	-	-	3.23	-	-	-	-	-
COc1ccc(CC(NC(C)=O)C(=O)NC2CCN(c3c4c(nc5ncnn35)CCC4)CC2)cc1 (stereo not given)	-	-	.	-	-	.	.	.
c1ccc(CCNc2ncnc3nc[nH]c23)cc1	-	-	-	-	-	.	.	.
CCn1c(SCC(=O)Nc2cc(C)on2)nc2sc3c(c2c1=O)CCCC3	-	-	-	-	-	.	.	.
SMILES	SF-1 act	HEK293 NFkB inh	D1 allo mod	RORA act	JNK3 inh	D1 PAM confirm	D1 ag no DA	Isoprot counter
c1ccc(-c2csc3ncn4nnnc4c23)cc1	-	-	11	-	-	12968	-	+
CCOC(=O)N1CCN(S(=O)(=O)c2ccc3c(c2)CCN3C(=O)C2CCC2)CC1	-	-	3.3	-	-	7472	-	-
COc1ccc(-n2c(SCC(N)=O)nc3sc4c(c3c2=O)CCN(C)C4)cc1	-	.	-	-	-	.	.	.
CCCc1cc(C(=O)NCc2ccco2)no1	-	-	-	-	-	.	.	.
COc1ccc(S(=O)(=O)N2CCN(c3ccccn3)CC2)cc1OC	-	-	5.3	-	-	6880	.	-
COc1cc(C(=O)Nc2cc(Cl)ccc2C)c(-n2cnnn2)cc1OC	-	-	-	-	-	.	.	.
CCCn1c(NC(=O)c2ccc(C)cc2)nc2ccccc21	-	-	.	-	-	.	.	.
Cc1oc2ccc(OCC(N)=O)cc2c1C(=O)OC(C)C	-	-	4.65	-	31.6	6628	-	-
